p97 inhibitor: inhibitors of human p97 ATPase; 220,000 tested, 0.42% active; recombinant p97 ATPase, Kinase-Glo ATP luminescence, 3 h; inhibition, % at 8 µM; P55072; in the data active = inhibition above about 15%;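 note: 0% = DMSO vehicle and 100% = wells lacking enzyme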
ABCG2 inh: inhibitors of human ABCG2 transporter, ABCB1 counter-screen | Q9UNQ0 | IgMXP3 cells, JC-1 efflux, flow cytometry | inhibition, % at 6.6 µM | 190,000 tested, 0.1% active | AID 1325;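 active = inhibition above 80%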;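 note: 0% = DMSO and 100% = nicardipine control wells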
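material = IgMXP3 (ABCG2) plus far-red-tagged CCRF-Adr (ABCB1) cells | amount = 3 million cells/mL, equal mix of both lines | also added = JC-1 transporter substrate | dosing = one concentration, 6.6 µM final | schedule = 10 min at 25 °C | measured by = flow cytometric JC-1 green MFI at 530 nm | read-out basis = percent efflux inhibition, scaled nicardipine 100% to DMSO 0%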
ABCB6 inh MLPCN: human ABCB6 transporter inhibition; Q9NP58; K562-ABCB6 porphyrin accumulation, flow cytometry, 1 h; active compounds read low; fluorescence ratio to DMSO, % at 10 µM; 360,000 tested, 0.19% active;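 active = fluorescence ratio to DMSO below 75%, the collection mean minus 3 SD; inconclusive = too few cells collected in the well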;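 note: signal is porphyrin accumulated inside mitochondria; 100% equals median channel fluorescence of DMSO control wells; lower ratio means ABCB6 inhibition with less porphyrin fluorescence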
ABCB1 inh: blocks JC-1 efflux by human ABCB1 transporter. P08183. CCRF-Adr cells, flow cytometry. inhibition, % at 6.6 µM. 190,000 tested, 0.067% active; in the data active = inhibition above about 40%;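 note: 0% = vehicle and 100% = reference inhibitor; higher value means more JC-1 retained so stronger ABCB1 efflux block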
HSV augment: increases HSV replication in cells. HSV replication augmentation in cells, fold increase. maximum fold increase. 220,000 tested, 0.005% active; in the data active = maximum fold increase above about 1.5; inconclusive = no clear call, values can overlap the other calls; tested in PC3 cells
Rad51 HR inh: Rad51 (human) homologous recombination inhibition; Q06609; hRad51 DNA strand exchange, fluorescence dequenching; inhibition, % at 10 µM; 200,000 tested, 0.085% active;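 active = inhibition above 40% at the single screening dose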;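 note: 0% = DMSO control wells and 100% = blanks with heterologous ssDNA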
Target sequence (Q06609 whole entry, looked up): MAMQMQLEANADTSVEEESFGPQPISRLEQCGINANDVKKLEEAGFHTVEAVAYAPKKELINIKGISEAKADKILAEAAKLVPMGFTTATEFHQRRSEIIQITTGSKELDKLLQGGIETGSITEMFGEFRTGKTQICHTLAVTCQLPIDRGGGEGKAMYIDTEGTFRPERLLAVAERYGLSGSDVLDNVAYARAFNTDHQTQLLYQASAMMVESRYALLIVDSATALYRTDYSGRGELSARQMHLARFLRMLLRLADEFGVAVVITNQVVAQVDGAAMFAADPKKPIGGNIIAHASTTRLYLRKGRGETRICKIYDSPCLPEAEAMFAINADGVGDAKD
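material = hRad51 filaments on single-stranded DNA | timing = filaments 15 min 37 °C, then compound 30 min | signal = FRET fluorescence dequenching, excitation 485 nm, emission 520 nm | benchmarks = control wells and blank wells on each plate | evaluation = percent inhibition relative to plate controls and blanks | compound = 10 µM final, single point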
p97 inh conf: confirmation of human p97 ATPase inhibitors | shares compounds with p97 inhibitor | inhibition, % at 8 µM | recombinant p97 ATPase, Kinase-Glo ATP luminescence | 760 tested, 44% active | AID 1517;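 active = percent inhibition of p97 ATPase above a set limit, the primary screen's mean plus 3 SD, cut at about 15% in these data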;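 note: 0% = DMSO wells and 100% = wells lacking p97 protein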
ABCB6 inh CP1: inhibitors of human ABC transporter ABCB6; 700 tested, under 10 active; shares compounds with ABCB6 inh MLPCN; AID 602430; ratio response (% of DMSO), % at 10 µM; K562-ABCB6 porphyrin accumulation, flow cytometry, 1 h; active compounds read low;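 active = repeat-averaged ratio response below 75% of DMSO, the collection mean minus 3 SD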;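 note: median porphyrin fluorescence at 575 nm with 488 nm excitation from mitochondria; lower ratio means less porphyrin signal so ABCB6 inhibition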
Active calls of the source: *; i = inactive; u = inconclusive; x = not tested or not shown. Most compounds without a hit are left out; they make up all but 0.55% or so of the library.

SMILES	p97 inhibitor	ABCG2 inh	ABCB6 inh MLPCN	ABCB1 inh	HSV augment	Rad51 HR inh	ABCB6 inh CP1	others
Fc1ccc(CNCCc2c[nH]c3ccccc23)cc1	x	x	69*	x	x	x	100
CCCCn1c(O)c(C(CC)=Nc2ccc(OC)cc2OC)c(=O)[nH]c1=O	2	1	101	1	i	-3	x
O=C(CCN1CCOCC1)NCC(=O)Nc1ccc(Br)cc1C(=O)c1ccccc1	3	3	70*	1	i	2	100
CCOC(=O)c1c(-n2c(C)cc(/C=C3/C(=O)NC(=O)N(CC)C3=O)c2C)sc2c1CCCC2	1	x	73*	x	i	-13	107
COc1ccc(CN2C(=O)C(CC(=O)NCc3ccco3)CC(C(=O)N(C)C)=C2C)cc1 (stereo unspecified)	x	x	98	x	x	x	x
CCC1(NS(=O)(=O)c2ccc(N)cc2)C(=O)N(C)C(=O)N(C)C1=O	x	x	100	x	x	x	x
COc1cc(C(c2c(C)[nH]n(-c3ccccc3)c2=O)c2c(C)[nH]n(-c3ccccc3)c2=O)cc(OC)c1OC	20*	0	97	0	x	x	x	p97 inh conf=7
O=P(Oc1ccccc1)(N1CCOCC1)N1CCOCC1	x	x	95	x	x	x	x
COc1cc(C=NNC(=S)Nc2ccc(S(=O)(=O)N3CCCCC3)cc2)cc(OC)c1OC	x	x	93	x	x	x	x
COc1cc2c(c(OC)c1OC)-c1ccc(OC)c(=O)cc1C(N)CC2 (stereo unspecified)	x	x	102	x	x	x	x
CCCCn1c(NC(=O)c2ccco2)c(C(=O)OCC)c2nc3ccccc3nc21	33*	2	110	0	i	-8	x	p97 inh conf=35*
O=C1NC(=O)N(Cc2ccco2)C(=O)/C1=C/c1ccc(-c2cccc([N+](=O)[O-])c2)o1	15*	-11	103	-2	i	-8	x
CC(=O)N1CCC2(CC1)CC(=O)c1cc(OCC(=O)N3CCN(C)CC3)ccc1O2	3	-1	58*	0	i	-3	101
COc1ccccc1-c1cc(NC(C)=O)c2ncc(-c3ccccc3)n2c1	x	x	94	x	x	x	x
CCCCn1c(O)c(C(C)=NC(C)c2ccccc2)c(=O)[nH]c1=O (stereo unspecified)	-2	7	72*	2	i	-2	99
O=c1cccc2n1CC1CC2CN(S(=O)(=O)c2cc(Cl)ccc2Cl)C1 (stereo unspecified)	x	x	98	x	x	x	x
O=C1NC(=S)N(Cc2ccco2)C(=O)/C1=C\c1cccs1	41*	-3	x	-1	u	-37	x
CC(C)CCOC(=O)c1c(N)n(CC2CCCO2)c2nc3ccccc3nc12 (stereo unspecified)	3	6	96	2	i	4	x
CCn1nc(/C=C/c2ccccc2)nc2c(=O)n(C)c(=O)nc1-2	34*	0	118	0	i	33	x	p97 inh conf=37*
CCOC(=O)NC1CCc2cc(OC)c(OC)c(OC)c2-c2ccc(OC)c(=O)cc21 (stereo unspecified)	x	x	99	x	x	x	x
C[N+](C)(C)CC1CCCC(C[N+](C)(C)C)C1=O (stereo unspecified)	x	x	43*	x	x	x	68*
CN(C)[C@@H]1C(=O)C(C(N)=O)=C(O)[C@@]2(O)C(=O)C3=C(O)c4c(O)cccc4[C@@](C)(O)[C@H]3[C@H](O)[C@@H]12	19*	-4	107	-2	u	1	x	p97 inh conf=40*
CCCCn1c(O)c(C(CC)=Nc2ccc(OCC)cc2)c(=O)[nH]c1=O	-5	9	74*	1	i	-3	98
Nc1nonc1-n1nnc(C(=O)N/N=C/c2ccc(OCc3ccc(F)cc3)cc2)c1COc1ccccc1	3	x	97	x	i	2	x
CN(C)[C@@H]1C(=O)C(C(N)=O)=C(O)[C@@]2(O)C(=O)C3=C(O)c4c(O)cccc4[C@@](C)(O)C3C[C@@H]12 (stereo partly specified)	x	x	110	x	x	x	x

From PubChem BioAssay
